The test system of series [1] is E. granulosus protoscoleces. In words: Protoscolicidal. Format: cell-based. The following applies: Echinococcus granulosus; for IC50: read-out: IC50 protoscolicidal activity; for viability at 25 µg/mL / viability at 50 µg/mL / viability at 75 µg/mL / viability at 100 µg/mL / viability at 125 µg/mL: read-out: viability of protoscoleces. A digest of the protocol:
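Protoscoleces came from hydatid cysts of naturally infected sheep, settled without centrifugation, washed three times in HBSS, and cultured in RPMI 1640 (12 mM HEPES, glutamine, antibiotics, amphotericin B, 10 % FCS, glucose). Within 10 days, ~500 protoscoleces in 20 ml medium received test compound at 25–125 µg/ml; DMSO control. Viability was scored by motility and 0.1 % trypan blue exclusion in 10 random fields (10X). Triplicate; IC50 by nonlinear regression.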

Another series has as its system HepG2 cells. As to the kind of experiment: In-vitro cytotoxicity MTT assay on HepG2 cell line. Type of series: cell-based, human. The following applies: 125 μg/ml, third day. A digest of the protocol: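 HepG2 monolayers in phenol-red-free DMEM with 10 % FCS, penicillin and streptomycin, grown 48 h at 37 °C/5 % CO2 to confluency. Test compound in DMSO at 25, 50, 75, 100, 125 µg; medium-only negative control with matched DMSO. After 48 h at 37 °C, MTT (5 mg/mL) added for 4 h, then DMSO-dissolved formazan read at 570/655 nm. Triplicate; viability relative to untreated cells.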

For series [2], the system named is protoscoleces and metacestodes of Echinococcus granulosus. The following applies: cited from earlier work.

In brackets after ≈: the same amount, converted by molar mass.

By IC50 is commonly meant the concentration that gives 50% inhibition. As usually defined, the viability is the share of living cells, or the viability signal relative to a control. Turning to `Cc1ccc(NC(=O)c2cccc3ccccc23)cc1` [Compound 10, N-p-tolyl-1-naphthamide], in series [1], the IC50 is 29.5 µg/mL (≈ 113 µM), the viability at 25 µg/mL came to 47.3%, the viability at 50 µg/mL came to 20% and the viability at 75 µg/mL stood at 10.3%. Further, in series [1], the viability at 100 µg/mL was 0% and the viability at 125 µg/mL amounted to 0%. Besides, the “cell survival rate of HepG2” value with HepG2 cells is on record as 40%.
`Cc1ccc(NC(=O)c2ccc(OC(F)(F)F)cc2)cc1` [Compound 16, N-p-tolyl-4-(trifluoromethoxy)benzamide]: in series [1], the IC50 is 66.5 µg/mL (≈ 225 µM), the viability at 25 µg/mL turned out to be 72.6%, the viability at 50 µg/mL amounted to 62.6% and the viability at 75 µg/mL stood at 45.3%. Also, in series [1], the viability at 100 µg/mL came to 39.6% and the viability at 125 µg/mL was 30%. Moreover, the “cell survival rate of HepG2” value in the series with HepG2 cells is 38%.
For the molecule `Cc1ccc(NC(=O)c2cc([N+](=O)[O-])cc([N+](=O)[O-])c2)cc1` [Compound 6, 3,5-dinitro-N-p-tolylbenzamide], in series [1], the IC50 came to 77 µg/mL (≈ 256 µM), the viability at 25 µg/mL came out at 72.6%, the viability at 50 µg/mL came to 66.6% and the viability at 75 µg/mL came out at 53.6%. For the same molecule, in series [1], the viability at 100 µg/mL stood at 43% and the viability at 125 µg/mL is 32.3%. For the same molecule, the “cell survival rate of HepG2” value in the series with HepG2 cells was 36%.
`Cc1ccc(NC(=O)c2c(F)c(F)c(F)c(F)c2F)cc1` [Compound 20, 2,3,4,5,6-pentafluoro-N-p-tolylbenzamide]: in series [1], the IC50 amounted to 39.5 µg/mL (≈ 131 µM), the viability at 25 µg/mL is 54.3%, the viability at 50 µg/mL turned out to be 50.6% and the viability at 75 µg/mL turned out to be 18.3%. Besides, in series [1], the viability at 100 µg/mL came out at 9.6% and the viability at 125 µg/mL amounted to 0%. The “cell survival rate of HepG2” value in the series on HepG2 cells was determined as 32%.
With `CCCCCc1ccc(C(=O)Nc2ccc(C)cc2)cc1` [Compound 18, 4-pentyl-N-p-tolylbenzamide], in series [1], the IC50 was 45 µg/mL (≈ 160 µM), the viability at 25 µg/mL was 63.3%, the viability at 50 µg/mL is 49.6% and the viability at 75 µg/mL came to 38.3%. Moreover, in series [1], the viability at 100 µg/mL turned out to be 29% and the viability at 125 µg/mL was determined as 21%. In the series with HepG2 cells, the “cell survival rate of HepG2” value is reported as “approximately 54%”.
Consider `CC(=O)Oc1ccccc1C(=O)Nc1ncc([N+](=O)[O-])s1` [Nitazoxanide], for which the antiechinococcal activity result in series [2] is reported as “potent antiechinococcal activity”.
